Columns and labels:
BXPC-3 [1] = assay: Induction of apoptosis in human BxPC3 cells assessed as total apoptotic death at 5 uM using annexin V/7-AAD by FACS analysis (reference value: 18 %); type: functional
Summary of the method: (§1)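 Cells plated 24 h before treatment, then exposed 24 h to 0.5, 5, 15 or 50 μM compound (final DMSO 0.5%); vehicle controls included. Cells scraped and stained with annexin V-FITC and 7-AAD for 15 min on ice in the dark. Flow cytometry with 488 nm excitation, 10,000 gated cells. Early apoptosis was annexin V+/7-AAD−, late was annexin V+/7-AAD+.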

PC-3 [2] = assay: Cell cycle arrest in human PC3 cells assessed as accumulation at >G2/M phase at 5 uM after 24 hrs using propidium iodide staining by FACS analysis (reference value: 6 %); type: functional
PC-3 [3] = assay: Cell cycle arrest in human PC3 cells assessed as accumulation at >G2/M phase at 15 uM after 24 hrs using propidium iodide staining by FACS analysis (reference value: 6 %); type: functional
BXPC-3 [4] = assay: Cell cycle arrest in human BxPC3 cells assessed as accumulation at sub G1 phase at 5 uM after 24 hrs using propidium iodide staining by FACS analysis (reference value: 9 %); type: functional
Summary of the method: (§2)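 Cells were plated 24 h before treatment and exposed for 24 h at final 0.5, 5, 15 and 50 μM in 0.5% DMSO, against vehicle-treated controls. Cells were then trypsinised and fixed in cold ethanol for 3 h at 4 °C. They were stained in a mix of RNase (200 μg/mL) and PI (1 mg/mL) for 45 min at room temperature in the dark. Flow cytometry used 488 nm excitation and 10 000 gated cells. Phase percentages were assigned from DNA content.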

[5] = (§3) Growth inhibition of human HUVEC cells after 48 hrs by SRB assay; type: cell-based; details: HUVEC cells
Summary of the method: (§4)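 Cells grown in RPMI 1640 with 5% heat-inactivated FCS, 2 mM L-glutamine and antibiotics, 37 °C, 5% CO2. Seeded at 3500–30000 cells/well and left 24 h before dosing. DMSO solutions added at 10-fold dilutions from 100 to 0.01 μM for 48 h. Cells TCA-fixed and SRB-stained, absorbance read at 540 nm; GI50 derived against the time-zero plate.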

HUVEC = assay: as §3; type: cell-based; details: huvec, 48 h; summary of the method: as §4
DU-145 = assay: Growth inhibition of human DU145 cells after 48 hrs by SRB assay; type: functional; details: DU-145, 48 h; summary of the method: as §4
IGROV-1 [6] = assay: Induction of apoptosis in human IGROV1 cells assessed as early apoptosis at 15 uM using annexin V/7-AAD by FACS analysis (reference value: 9 %); type: functional
PC-3 [7] = assay: Induction of apoptosis in human PC3 cells assessed as cleaved caspase3 containing cells at 5 uM by antibody-based FACS analysis (reference value: 3.2 %); type: functional
IGROV-1 [8] = assay: Cell cycle arrest in human IGROV1 cells assessed as accumulation at sub G1 phase at 5 uM after 24 hrs using propidium iodide staining by FACS analysis (reference value: 4 %); type: functional
BXPC-3 [9] = assay: Cell cycle arrest in human BxPC3 cells assessed as accumulation at G1 phase at 15 uM after 24 hrs using propidium iodide staining by FACS analysis (reference value: 41 %); type: functional; summary of the method: as §2
[10] = (§5) Growth inhibition of human NHDF cells after 48 hrs by SRB assay; type: cell-based; details: NHDF cells; summary of the method: as §4
NHDF = assay: as §5; type: cell-based; details: nhdf, 48 h; summary of the method: as §4
IGROV-1 [11] = assay: Induction of apoptosis in human IGROV1 cells assessed as late apoptosis at 50 uM using annexin V/7-AAD by FACS analysis (reference value: 5 %); type: functional
BXPC-3 [12] = assay: Cell cycle arrest in human BxPC3 cells assessed as accumulation at S phase at 0.5 uM after 24 hrs using propidium iodide staining by FACS analysis (reference value: 33 %); type: functional; summary of the method: as §2
BXPC-3 [13] = assay: Induction of apoptosis in human BxPC3 cells assessed as total apoptotic death at 0.5 uM using annexin V/7-AAD by FACS analysis (reference value: 18 %); type: functional; summary of the method: as §1
PC-3 [14] = assay: Antitumor activity against human PC3 cells xenografted in SCID mouse assessed as axillary metastasis at 55 mg/kg, ip administered 5 consecutive days in a week for two cycles measured after 2 cycles relative to control; type: functional; details: route intraperitoneal
Summary of the method: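 PC3 xenografts were grown in SCID mice (10^6 cells per inoculum), 14 mice (28 tumors) per group, dosed ip from about 100 mm3. The test agent was given in 5% Tween 80; paclitaxel was given in Cremophor diluted in saline, with a vehicle of 1:1 ethanol/Cremophor diluted 1:3 in saline. Volume and %ΔT/ΔC were derived from caliper readings twice weekly. Occurrence of primary tumors and of axillary and bone metastases was scored (n = 7). Two-tailed t test.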

PC-3 [15] = assay: Cell cycle arrest in human PC3 cells assessed as accumulation at sub G1 phase at 50 uM after 24 hrs using propidium iodide staining by FACS analysis (reference value: 4 %); type: functional
BXPC-3 [16] = assay: Induction of apoptosis in human BxPC3 cells assessed as early apoptosis at 0.5 uM using annexin V/7-AAD by FACS analysis (reference value: 9 %); type: functional
OVCAR-5 = assay: Antitumor activity against human OVCAR5 cells xenografted in SCID mouse assessed as primary tumor growth inhibition at 55 mg/kg, ip administered 5 consecutive days in a week for two cycles measured after 2 cycles relative to control; type: functional; details: OVCAR-5, ip, route intraperitoneal, read-out: TGI
Summary of the method: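 SCID mice carried OVCAR5 xenografts (10^6 cells per inoculum), 16 mice (32 tumors) per group, with ip dosing in 5% Tween 80 from a tumor volume of about 100 mm3. Caliper volume was measured twice weekly and %ΔT/ΔC derived. At termination, primary tumors were weighed and secondary metastases were scored at axillary and bone sites (n = 7−8). Two-tailed t test.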

IGROV-1 [17] = assay: Cell cycle arrest in human IGROV1 cells assessed as accumulation at S phase at 50 uM after 24 hrs using propidium iodide staining by FACS analysis (reference value: 29 %); type: functional
BXPC-3 [18] = assay: Induction of apoptosis in human BxPC3 cells assessed as late apoptosis at 50 uM using annexin V/7-AAD by FACS analysis (reference value: 9 %); type: functional; summary of the method: as §1
IGROV-1 [19] = assay: Induction of apoptosis in human IGROV1 cells assessed as late apoptosis at 5 uM using annexin V/7-AAD by FACS analysis (reference value: 5 %); type: functional
BXPC-3 [20] = assay: Antitumor activity against human BxPC3 cells xenografted in SCID mouse assessed as tumor growth inhibition at 40 mg/kg, ip administered 3 consecutives days per week for three cycles measured after 3 cycles relative to control; type: functional; details: BXPC-3, ip, route intraperitoneal, read-out: TGI
Summary of the method: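 BxPC3 xenografts were grown in SCID mice from inocula of 10^6 exponentially growing cells, with 10 mice (20 tumors) per group. Treatment started ip once tumors averaged about 100 mm3. The test agent was given in 5% Tween 80 and gemcitabine in water for injection. Tumor volume was measured by caliper twice weekly and %ΔT/ΔC was computed; two-tailed Student's t test.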

IGROV-1 [21] = assay: Cell cycle arrest in human IGROV1 cells assessed as accumulation at S phase at 15 uM after 24 hrs using propidium iodide staining by FACS analysis (reference value: 29 %); type: functional

Compound `CN1CCN(CCCc2ccc(C(c3ccccc3)C34CC5CC(CC(C5)C3)C4)cc2)CC1` (centres undefined) has an Activity (BXPC-3 [1]) of 21%, an Activity (PC-3 [2]) of 6% and an Activity (PC-3 [3]) of 7%. It also gave an Activity (BXPC-3 [4]) of 8%, a GI50 at 48 h [5] of 2.98 µM and an LC50 (HUVEC) of 8.62 µM. It also gave a TGI (HUVEC) of 5.8 µM, a GI50 (DU-145) of 3.77 µM and a TGI (DU-145) of 7.11 µM. For the same compound, the CC50 (DU-145; read-out: LC50 (the source's name)) was 0.1 µM, the Activity (IGROV-1 [6]) was 37% and the Activity (PC-3 [7]) was 2%. The Activity (IGROV-1 [8]) was 4%, the Activity (BXPC-3 [9]) was 32% and the GI50 at 48 h [10] was 9.68 µM. For the same compound, the LC50 (NHDF) was 100 µM, the TGI (NHDF) was 78.2 µM and the Activity (IGROV-1 [11]) was 25%. The Activity (BXPC-3 [12]) was 31%, the Activity (BXPC-3 [13]) was 17% and the Activity (PC-3 [14]) was 0%. For the same compound, the Activity (PC-3 [15]) was 12%, the Activity (BXPC-3 [16]) was 10% and the inhibition in vivo at 55 mg/kg (OVCAR-5) was 46.9%. It also gave an Activity (IGROV-1 [17]) of 28%, an Activity (BXPC-3 [18]) of 44% and an Activity (IGROV-1 [19]) of 5%. For the same compound, the inhibition in vivo at 40 mg/kg (BXPC-3 [20]) was 21.8% and the Activity (IGROV-1 [21]) was 25%.
